# Screens from PubChem BioAssay.
# The list is not random: actives were taken first. Their share in the collection is about 3.5%.
# Apaf-1 inh: blocks human Apaf-1 apoptosome activity; hit rate 0.71% among 330,000; inhibition, % at 20 µM; O14727; reconstituted apoptosome caspase-3 activity, DEVD-Rh110 fluorescence; active means inhibition of at least 40% at 20 µM
#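 System: reconstituted apoptosome with Apaf-1, cytochrome c, caspase-9, procaspase-3, dATP; Signal: Rh110 fluorescence intensity; Schedule: 30 min compound preincubation, 50 min activation, room temperature; Reagent: cytochrome c trigger plus (Z-DEVD)2-Rh110 caspase-3 substrate.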
# pPAFAH inh: pPAFAH (human) enzyme inhibition; Q13093; recombinant pPAFAH, FP-rhodamine probe fluorescence polarization; inhibition, % at 3.39 µM; hit rate 1.5% among 330,000; AID 463082;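 active means inhibition above the mean inhibition across the screen plus 3 SD, cut at about 25% in these data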;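 further: inhibitors block binding of the rhodamine activity-based probe so polarization drops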
# PAFAH2 FP inh: inhibitors of human PAFAH2; recombinant PAFAH2, FP-rhodamine activity probe, fluorescence polarization; inhibition, % at 3.39 µM; hit rate 0.99% among 340,000;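 active means inhibition above the mean over all tested compounds plus 3 SD, cut at about 30% in these data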;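 further: inhibitors block probe labeling of enzyme so polarization drops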
# PAFAH1B3 FP inh: blocks human PAF acetylhydrolase 1B catalytic subunit 3; Q15102; recombinant PAFAH1B3, FP-rhodamine probe, fluorescence polarization; inhibition, % at 3.39 µM; hit rate 0.28% among 340,000;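 active means inhibition above the screen-wide average of all tested compounds plus 3 SD, cut at about 25% in these data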
# Target sequence (Q15102 whole entry, looked up): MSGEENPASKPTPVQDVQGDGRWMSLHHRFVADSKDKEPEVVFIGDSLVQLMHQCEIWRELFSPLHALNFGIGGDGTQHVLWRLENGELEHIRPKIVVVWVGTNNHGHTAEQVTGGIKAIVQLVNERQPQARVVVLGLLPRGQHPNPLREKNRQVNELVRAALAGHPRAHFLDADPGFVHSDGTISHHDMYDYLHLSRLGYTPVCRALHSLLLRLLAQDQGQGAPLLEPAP
# PREPL inhibitor: inhibits the human prolyl oligopeptidase-like enzyme; Q4J6C6; recombinant PREPL, fluorescence polarization activity-based probe; inhibition, % at 5.96 µM; hit rate 0.68% among 320,000; AID 2751
# PAFAH1B2 inh: PAFAH1B2 (human) inhibition; inhibition, % at 3.39 µM; hit rate 1.2% among 340,000; recombinant PAFAH1B2, FP-rhodamine activity probe, fluorescence polarization;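 active means inhibition above the mean of all tested compounds plus 3 SD, cut at about 24% in these data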
# PREPL inh cf: confirmation of human PREPL enzyme inhibitors | shares compounds with PREPL inhibitor | AID 2803 | hit rate 67% among 2,000 | inhibition, % at 5.96 µM | recombinant PREPL, fluorescence polarization activity probe
# Numbers stand for hits; – = inactive; · = not tested or not shown. Unless noted, no stated cut-off is given here; in the data, active means inhibition above about 43%; inactive means the rest.
SMILES,Apaf-1 inh,pPAFAH inh,PAFAH2 FP inh,PAFAH1B3 FP inh,PREPL inhibitor,PAFAH1B2 inh,PREPL inh cf
COc1ccc(Cl)cc1NC(=O)c1noc(C)c1[N+](=O)[O-],–,–,–,–,–,–,·
COc1cc(/C=N/NC(=O)CSc2cc(C)c(Br)cc2C)ccc1O,–,–,–,–,–,–,·
O=C(COC(=O)/C=C/c1ccccc1)NC(=O)NCc1ccccc1,–,–,–,–,–,–,·
Cc1ccc(C2CC(c3cccc(Cl)c3)n3nc(N)nc3N2)cc1 (centres undefined),–,–,–,–,51,–,51
O=C1C=C(c2ccccc2)CC(c2cccs2)C1n1cnc([N+](=O)[O-])c1 (centres undefined),–,–,–,–,48,–,45
O=C1N[C@@H](Cc2ccccc2)COC(=O)[C@@H](Cc2ccc(F)cc2)CC/C=C/C[C@@H]1CC(=O)N(CCO)Cc1ccccc1,–,–,–,–,44,26,43
C[C@H](CO)N1C[C@H](C)[C@@H](CN(C)S(=O)(=O)c2ccc(F)cc2)Oc2c(NC(=O)Cc3ccccc3)cccc2C1=O,–,–,–,–,44,–,–
Cc1cccc(C2CC(c3ccc(Cl)cc3)Nc3nc(N)nn32)c1 (centres undefined),–,–,–,–,52,–,52
CN1c2ccsc2/C(=N/Nc2ccccc2)CS1(=O)=O,–,–,–,–,48,–,–
CCOC(=O)N1CCN(c2ncnc3c2[nH]c2ccc(F)cc23)CC1,–,–,–,–,–,–,·
COc1cccc(NC(=O)COc2ccc(C(=S)N3CCN(C)CC3)cc2OC)c1,–,–,–,–,–,–,·
O=C1OC[C@@H]2CCCN2C(=O)[C@@H](CC(=O)N(CCO)Cc2ccccc2)C/C=C\CC[C@H]1Cc1ccc(F)cc1,–,–,–,–,44,–,–
O=C1NC(=O)/C(=C/c2ccc(-c3cccc([N+](=O)[O-])c3)o2)S1,–,·,–,–,·,–,·
CC1CCN(C(=O)Nc2ccc3nsnc3c2)CC1,–,–,–,–,–,–,·
O=C(C1=C[C@@H](c2ccc(Br)cc2)C[C@@H](OCc2ccc(CO)cc2)O1)N1CCN(Cc2ccccc2)CC1,–,–,–,–,65.5,–,53.4
COc1ccc(C2CCCCCN2C(=O)C2CCN(S(=O)(=O)c3cccc(C(C)=O)c3)CC2)cc1 (centres undefined),·,·,–,–,·,–,·
O=C(C1=C[C@@H](c2ccc3c(c2)OCO3)C[C@@H](OCc2ccc(CO)cc2)O1)N1CCOCC1,–,–,–,–,50.3,–,43.7
C#CCOCCOCCOCCNc1nc(N2CCN(C(=O)CCCCCCCCCCNC(=O)[C@H](CCCCN)n3cc(CCO)nn3)CC2)nc(N2CCN(C(=O)CCCCCCCCCCNC(=O)[C@H](CCCCN)n3cc(C[C@@H](C)CC)nn3)CC2)n1,68,–,·,·,45,·,55
Clc1ccc(-c2nnc(-c3ccccc3)o2)cn1,·,·,–,–,·,–,·
Cc1ccccc1-c1nc(CN2CCC(C(=O)N3CCN(c4ccccn4)CC3)CC2)c(C)o1,–,–,–,–,49,–,–
Cc1nn(Cc2ccccc2)c(Cl)c1C(=O)NCc1ccco1,–,–,–,–,–,–,·
COc1cccc(CC(Cc2nc3ccccc3[nH]2)c2nc3ccccc3[nH]2)c1 (centres undefined),–,–,–,–,–,–,·
O=C(NCCNc1ccc2ccccc2c1)c1cccn2c(=O)c3sccc3nc12,51,–,·,·,51,·,–
COc1ccc(Nc2nc(N)nc(CN3CCc4ccccc4C3)n2)cc1,–,–,–,–,43,–,–
COc1ccc2[nH]c3c(N4CCc5ccccc5C4)ncnc3c2c1,–,33,–,–,60,–,56
COc1ccc(S(=O)(=O)N2CCOCC2)cc1NC(=O)c1ccncc1,–,–,–,–,–,–,·
CNc1oc(-c2ccccc2Cl)nc1P(=O)(c1ccccc1)c1ccccc1,–,–,–,–,44,–,55
